Legend:
Plasmodium falciparum [1] = assay: Antimicrobial activity against Plasmodium falciparum D6 harboring Pfcrt, Pfmdr1, Pfmrp, and Pfnhe-1 polymorphisms assessed as growth inhibition after 48 hrs by scintillation counting; assay type: functional, organism-based; settings: D6, 48 h
How it was run: (§1)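 Sorbitol-synchronized (twice) culture-adapted strains were grown in type A+ human blood in RPMI 1640 with 10% human serum, 25 mM HEPES and 25 mM NaHCO3, at 37°C under 10% O2/5% CO2/85% N2. Rings (>95%) at 0.5% parasitemia and 1.5% hematocrit were exposed to drug, methanol then water, final 0.125–400 nM or 5.3–3,387 nM, with 1 μCi [3H]hypoxanthine for 48 h. IC50 from nonlinear regression versus drug-free controls.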

Plasmodium falciparum [2] = assay: Antimicrobial activity against Plasmodium falciparum IMT 6311 harboring Pfcrt, Pfmdr1, Pfmrp, and Pfnhe-1 polymorphisms assessed as growth inhibition after 48 hrs by scintillation counting; assay type: functional, organism-based; settings: IMT 6311, 48 h; how it was run: as §1
Plasmodium falciparum [3] = assay: Antimicrobial activity against Plasmodium falciparum IMT Bres harboring Pfcrt, Pfmdr1, Pfmrp, and Pfnhe-1 polymorphisms assessed as growth inhibition after 48 hrs by scintillation counting; assay type: functional, organism-based; how it was run: as §1
Plasmodium falciparum [4] = assay: Antimicrobial activity against Plasmodium falciparum W2 harboring Pfcrt, Pfmdr1, Pfmrp, and Pfnhe-1 polymorphisms assessed as growth inhibition after 48 hrs by scintillation counting; assay type: functional, organism-based; settings: W2, 48 h; how it was run: as §1
Plasmodium falciparum [5] = assay: Antimicrobial activity against Plasmodium falciparum IMT K4 harboring Pfcrt, Pfmdr1, Pfmrp, and Pfnhe-1 polymorphisms assessed as growth inhibition after 48 hrs by scintillation counting; assay type: functional, organism-based; settings: IMT K4, 48 h; how it was run: as §1
Plasmodium falciparum [6] = assay: Antimicrobial activity against Plasmodium falciparum IMT 31 harboring Pfcrt, Pfmdr1, Pfmrp, and Pfnhe-1 polymorphisms assessed as growth inhibition after 48 hrs by scintillation counting; assay type: functional, organism-based; settings: IMT 31, 48 h; how it was run: as §1
Plasmodium falciparum [7] = assay: Antimicrobial activity against Plasmodium falciparum IMT 9881 harboring Pfcrt, Pfmdr1, Pfmrp, and Pfnhe-1 polymorphisms assessed as growth inhibition after 48 hrs by scintillation counting; assay type: functional, organism-based; settings: IMT 9881, 48 h; how it was run: as §1
Plasmodium falciparum [8] = assay: Antimicrobial activity against Plasmodium falciparum ms4760-7 assessed as growth inhibition after 48 hrs by scintillation counting; settings: ms4760-7, 48 h
Plasmodium falciparum [9] = assay: Antimicrobial activity against Plasmodium falciparum IMT 9996 harboring Pfcrt, Pfmdr1, Pfmrp, and Pfnhe-1 polymorphisms assessed as growth inhibition after 48 hrs by scintillation counting; assay type: functional, organism-based; settings: IMT 9996, 48 h; how it was run: as §1
Plasmodium falciparum [10] = assay: Antimicrobial activity against Plasmodium falciparum 3D7 harboring Pfcrt, Pfmdr1, Pfmrp, and Pfnhe-1 polymorphisms assessed as growth inhibition after 48 hrs by scintillation counting; assay type: functional, organism-based; settings: 3D7, 48 h; how it was run: as §1
Plasmodium falciparum [11] = assay: Antimicrobial activity against Plasmodium falciparum IMT Vol harboring Pfcrt, Pfmdr1, Pfmrp, and Pfnhe-1 polymorphisms assessed as growth inhibition after 48 hrs by scintillation counting; assay type: functional, organism-based; how it was run: as §1
Plasmodium falciparum [12] = assay: Antimicrobial activity against Plasmodium falciparum IMT K2 harboring Pfcrt, Pfmdr1, Pfmrp, and Pfnhe-1 polymorphisms assessed as growth inhibition after 48 hrs by scintillation counting; assay type: functional, organism-based; settings: IMT K2, 48 h
How it was run: (§2)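 Culture-adapted strains in RPMI 1640 with 10% human serum, 25 mM HEPES, 25 mM NaHCO3, type A+ blood, 10% O2/5% CO2/85% N2, 37°C; sorbitol-synchronized twice. Rings >95%, 0.5% parasitemia, 1.5% hematocrit; drug (methanol then water) final 0.125–400 nM or 5.3–3,387 nM. [3H]hypoxanthine 1 μCi/well at time zero, 48 h; freeze-thaw, harvest, scintillation; IC50 versus drug-free control by nonlinear regression of log dose-response.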

Plasmodium falciparum [13] = assay: Antimicrobial activity against Plasmodium falciparum IMT 16332 harboring Pfcrt, Pfmdr1, Pfmrp, and Pfnhe-1 polymorphisms assessed as growth inhibition after 48 hrs by scintillation counting; assay type: functional, organism-based; settings: IMT 16332, 48 h; how it was run: as §1
Plasmodium falciparum [14] = assay: Antimicrobial activity against Plasmodium falciparum IMT 10500 harboring Pfcrt, Pfmdr1, Pfmrp, and Pfnhe-1 polymorphisms assessed as growth inhibition after 48 hrs by scintillation counting; assay type: functional, organism-based; settings: IMT 10500, 48 h; how it was run: as §1
Plasmodium falciparum [15] = assay: Antimicrobial activity against Plasmodium falciparum IMT 16116 harboring Pfcrt, Pfmdr1, Pfmrp, and Pfnhe-1 polymorphisms assessed as growth inhibition after 48 hrs by scintillation counting; assay type: functional, organism-based; settings: IMT 16116, 48 h; how it was run: as §1
Plasmodium falciparum [16] = assay: Antimicrobial activity against Plasmodium falciparum IMT 10354 harboring Pfcrt, Pfmdr1, Pfmrp, and Pfnhe-1 polymorphisms assessed as growth inhibition after 48 hrs by scintillation counting; assay type: functional, organism-based; settings: IMT 10354, 48 h; how it was run: as §1
Plasmodium falciparum [17] = assay: Antimicrobial activity against Plasmodium falciparum IMT A4 harboring Pfcrt, Pfmdr1, Pfmrp, and Pfnhe-1 polymorphisms assessed as growth inhibition after 48 hrs by scintillation counting; assay type: functional, organism-based; settings: IMT A4, 48 h; how it was run: as §2
Plasmodium falciparum [18] = assay: Antimicrobial activity against Plasmodium falciparum ms4760-6 assessed as growth inhibition after 48 hrs by scintillation counting; settings: ms4760-6, 48 h
Plasmodium falciparum [19] = assay: Antimicrobial activity against Plasmodium falciparum IMT K14 harboring Pfcrt, Pfmdr1, Pfmrp, and Pfnhe-1 polymorphisms assessed as growth inhibition after 48 hrs by scintillation counting; assay type: functional, organism-based; settings: IMT K14, 48 h; how it was run: as §1
Plasmodium falciparum [20] = assay: Antimicrobial activity against Plasmodium falciparum IMT L1 harboring Pfcrt, Pfmdr1, Pfmrp, and Pfnhe-1 polymorphisms assessed as growth inhibition after 48 hrs by scintillation counting; assay type: functional, organism-based; settings: IMT L1, 48 h; how it was run: as §2
Plasmodium falciparum [21] = assay: Antimicrobial activity against Plasmodium falciparum IMT 8425 harboring Pfcrt, Pfmdr1, Pfmrp, and Pfnhe-1 polymorphisms assessed as growth inhibition after 48 hrs by scintillation counting; assay type: functional, organism-based; settings: IMT 8425, 48 h; how it was run: as §1
Plasmodium falciparum [22] = assay: Antimicrobial activity against Plasmodium falciparum FCM29 harboring Pfcrt, Pfmdr1, Pfmrp, and Pfnhe-1 polymorphisms assessed as growth inhibition after 48 hrs by scintillation counting; assay type: functional, organism-based; settings: FCM29, 48 h; how it was run: as §2
Plasmodium falciparum [23] = assay: Antimicrobial activity against Plasmodium falciparum PA harboring Pfcrt, Pfmdr1, Pfmrp, and Pfnhe-1 polymorphisms assessed as growth inhibition after 48 hrs by scintillation counting; assay type: functional, organism-based; how it was run: as §2
Plasmodium falciparum [24] = assay: Antimicrobial activity against Plasmodium falciparum FCR3 harboring Pfcrt, Pfmdr1, Pfmrp, and Pfnhe-1 polymorphisms assessed as growth inhibition after 48 hrs by scintillation counting; assay type: functional, organism-based; settings: FCR3, 48 h; how it was run: as §1
Plasmodium falciparum [25] = assay: Antimicrobial activity against Plasmodium falciparum IMT 10336 harboring Pfcrt, Pfmdr1, Pfmrp, and Pfnhe-1 polymorphisms assessed as growth inhibition after 48 hrs by scintillation counting; assay type: functional, organism-based; settings: IMT 10336, 48 h; how it was run: as §1

C=C[C@H]1CN2CC[C@H]1C[C@H]2[C@H](O)c1ccnc2ccc(OC)cc12 [QUININE]
IC50 (Plasmodium falciparum [1]): 62 nM
IC50 (Plasmodium falciparum [2]): 453 nM
IC50 (Plasmodium falciparum [3]): 500 nM
IC50 (Plasmodium falciparum [4]): 686 nM
IC50 (Plasmodium falciparum [5]): 1030 nM
IC50 (Plasmodium falciparum [6]): 371 nM
IC50 (Plasmodium falciparum [7]): 57 nM
IC50 (Plasmodium falciparum [8]): 764 nM
IC50 (Plasmodium falciparum [9]): 1040 nM
IC50 (Plasmodium falciparum [10]): 128 nM
IC50 (Plasmodium falciparum [11]): 421 nM
IC50 (Plasmodium falciparum [12]): 599 nM
IC50 (Plasmodium falciparum [13]): 83 nM
IC50 (Plasmodium falciparum [14]): 210 nM
IC50 (Plasmodium falciparum [15]): 204 nM
IC50 (Plasmodium falciparum [16]): 58 nM
IC50 (Plasmodium falciparum [17]): 605 nM
IC50 (Plasmodium falciparum [18]): 582 nM
IC50 (Plasmodium falciparum [19]): 1310 nM
IC50 (Plasmodium falciparum [20]): 575 nM
IC50 (Plasmodium falciparum [21]): 148 nM
IC50 (Plasmodium falciparum [22]): 580 nM
IC50 (Plasmodium falciparum [23]): 625 nM
IC50 (Plasmodium falciparum [24]): 334 nM
IC50 (Plasmodium falciparum [25]): 271 nM
